One series has as its system MCF7. As to the kind of experiment: Cytotoxicity against human MCF7 cells assessed as reduction in cell viability after 48 hrs by SRB colorimetric assay. Type of series: functional, cell-based. Conditions: MCF7, 48 h. The method in brief: (§1)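 MCF-7 from ATCC and its stepwise ADR-selected resistant subline, grown in RPMI-1640 with 10% FBS and penicillin/streptomycin at 37 °C, 5% CO2. 1 × 10^4 cells/well exposed to graded compound concentrations for 48 h. Cells fixed with 10% TCA, stained with 0.4% SRB in 1% acetic acid, dye extracted with 10 mM Tris base, OD read at 490 nm. Taxol positive control.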
(In general: The SRB assay estimates cell density from bound dye.)

The target of series [1] is T1, ATP-dependent translocase ABCB1 (Homo sapiens, UniProt P08183). Briefly: Inhibition of P-gp in human MCF7/ADR cells assessed as side scatter count of cells at 10 uM pre-treated for 1 hr at 37 degC followed by incubation with Rh123 for 1 hr by flow cytometry (reference value: 100.6 No unit). Type of series: cell-based. The conditions noted are these: nci/adr-res. For orientation: Flow cytometry measures light scatter and fluorescence of single cells or particles in a stream.
T1 sequence (P08183 whole entry): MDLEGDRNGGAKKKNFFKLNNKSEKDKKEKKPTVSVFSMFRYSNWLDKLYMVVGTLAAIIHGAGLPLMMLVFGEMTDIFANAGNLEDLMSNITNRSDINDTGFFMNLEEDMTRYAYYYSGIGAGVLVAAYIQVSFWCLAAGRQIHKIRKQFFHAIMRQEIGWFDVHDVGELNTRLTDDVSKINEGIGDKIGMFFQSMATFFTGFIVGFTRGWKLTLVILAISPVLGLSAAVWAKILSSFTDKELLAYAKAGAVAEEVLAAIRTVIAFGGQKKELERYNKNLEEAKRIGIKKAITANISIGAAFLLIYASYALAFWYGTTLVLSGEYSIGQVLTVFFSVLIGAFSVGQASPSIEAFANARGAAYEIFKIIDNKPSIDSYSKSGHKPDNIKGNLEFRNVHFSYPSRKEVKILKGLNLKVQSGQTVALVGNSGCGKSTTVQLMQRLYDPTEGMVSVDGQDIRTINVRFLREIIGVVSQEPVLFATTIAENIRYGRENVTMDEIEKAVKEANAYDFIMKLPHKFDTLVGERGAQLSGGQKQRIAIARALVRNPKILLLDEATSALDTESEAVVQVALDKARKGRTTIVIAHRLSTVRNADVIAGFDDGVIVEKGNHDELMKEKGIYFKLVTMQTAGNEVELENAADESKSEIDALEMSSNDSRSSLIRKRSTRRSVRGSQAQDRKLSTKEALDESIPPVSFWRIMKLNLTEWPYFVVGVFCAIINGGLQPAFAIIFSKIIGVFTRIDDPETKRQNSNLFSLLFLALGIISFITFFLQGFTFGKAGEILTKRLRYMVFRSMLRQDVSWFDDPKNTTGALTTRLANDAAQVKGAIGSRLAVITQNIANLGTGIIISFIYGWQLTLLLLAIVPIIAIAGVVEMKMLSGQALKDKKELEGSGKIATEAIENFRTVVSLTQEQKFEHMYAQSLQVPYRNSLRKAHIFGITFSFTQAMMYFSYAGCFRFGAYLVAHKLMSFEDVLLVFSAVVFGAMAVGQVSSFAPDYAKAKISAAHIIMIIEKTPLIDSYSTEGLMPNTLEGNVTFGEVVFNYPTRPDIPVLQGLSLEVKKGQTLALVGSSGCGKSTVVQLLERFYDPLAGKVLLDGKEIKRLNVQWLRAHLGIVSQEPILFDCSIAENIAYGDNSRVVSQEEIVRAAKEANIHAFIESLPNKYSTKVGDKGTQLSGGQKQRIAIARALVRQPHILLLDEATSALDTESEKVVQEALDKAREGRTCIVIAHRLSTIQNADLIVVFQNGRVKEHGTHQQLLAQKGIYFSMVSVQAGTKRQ

For series [2], the target named is T1, ATP-dependent translocase ABCB1. As to the kind of experiment: Inhibition of P-gp in human MCF7/ADR cells assessed as forward scatter count of cells at 10 uM pre-treated for 1 hr at 37 degC followed by incubation with Rh123 for 1 hr by flow cytometry (reference value: 142.5 No unit). Conditions: nci/adr-res. The format is cell-based.
Series [3] has the same target. Briefly: Inhibition of P-gp in human MCF7/ADR cells assessed as mean fluorescence intensity of cells at 2 uM pre-treated for 1 hr at 37 degC followed by incubation with Rh123 for 1 hr by flow cytometry (reference value: 108.1 +/- 43.9 No unit). The format is cell-based. Conditions: nci/adr-res.
Series [4] shares this target. As to the kind of experiment: Inhibition of P-gp in human MCF7/ADR cells assessed as peak fluorescence intensity of cells at 2 uM pre-treated for 1 hr at 37 degC followed by incubation with Rh123 for 1 hr by flow cytometry (reference value: 87.3 No unit). The format is cell-based. The conditions noted are these: nci/adr-res.
A further series relates to NCI/ADR-RES. Briefly: Inhibition of P-gp in human MCF7/ADR cells assessed as reversal of multidrug resistance at 10 uM by measuring ratio of EC50(adriamycin)/EC50(adriamycin + compound) after 48 hrs by SRB colorimetric assay. The format is cell-based.
The target of series [5] is T1, ATP-dependent translocase ABCB1. Briefly: Inhibition of P-gp in human MCF7/ADR cells assessed as forward scatter count of cells at 20 uM pre-treated for 1 hr at 37 degC followed by incubation with Rh123 for 1 hr by flow cytometry (reference value: 142.5 No unit). Type of series: cell-based. Conditions: nci/adr-res.
Series [6] shares this target. Briefly: Inhibition of P-gp in human MCF7/ADR cells assessed as side scatter count of cells at 20 uM pre-treated for 1 hr at 37 degC followed by incubation with Rh123 for 1 hr by flow cytometry (reference value: 100.6 No unit). Type of series: cell-based. Conditions: nci/adr-res.
Series [7] has the same target. Briefly: Inhibition of P-gp in human MCF7/ADR cells assessed as mean fluorescence intensity of cells at 10 uM pre-treated for 1 hr at 37 degC followed by incubation with Rh123 for 1 hr by flow cytometry (reference value: 108.1 +/- 43.9 No unit). Type of series: cell-based. The conditions noted are these: nci/adr-res.
Series [8] has the same target. As to the kind of experiment: Inhibition of P-gp in human MCF7/ADR cells assessed as side scatter count of cells at 2 uM pre-treated for 1 hr at 37 degC followed by incubation with Rh123 for 1 hr by flow cytometry (reference value: 100.6 No unit). Type of series: cell-based. Conditions: nci/adr-res.
Series [9] shares this target. Briefly: Inhibition of P-gp in human MCF7/ADR cells assessed as reversal of multidrug resistance by measuring relative enhancement intensity for adriamycin-induced cytotoxicity at 10 uM after 48 hrs by SRB colorimetric assay. Set-up: scale not given: the % may be the effect or the level left. Type of series: cell-based. The conditions noted are these: nci/adr-res.

The nature of series [10]: Cytotoxicity against human MCF7/ADR cells assessed as reduction in cell viability after 48 hrs by SRB colorimetric assay. The format is functional, cell-based. Conditions: NCI/ADR-RES. The method in brief:
as §1

In series [11] the target is T1, ATP-dependent translocase ABCB1. Briefly: Inhibition of P-gp in human MCF7/ADR cells assessed as peak fluorescence intensity of cells at 10 uM pre-treated for 1 hr at 37 degC followed by incubation with Rh123 for 1 hr by flow cytometry (reference value: 87.3 No unit). Type of series: cell-based. Conditions: nci/adr-res.
Series [12] shares this target. Briefly: Inhibition of P-gp in human MCF7/ADR cells assessed as peak fluorescence intensity of cells at 20 uM pre-treated for 1 hr at 37 degC followed by incubation with Rh123 for 1 hr by flow cytometry (reference value: 87.3 No unit). Type of series: cell-based. The conditions noted are these: nci/adr-res.
The target is the same in series [13]. Briefly: Inhibition of P-gp in human MCF7/ADR cells assessed as forward scatter count of cells at 2 uM pre-treated for 1 hr at 37 degC followed by incubation with Rh123 for 1 hr by flow cytometry (reference value: 142.5 No unit). Type of series: cell-based. The conditions noted are these: nci/adr-res.
Series [14] has the same target. Briefly: Inhibition of P-gp in human MCF7/ADR cells assessed as mean fluorescence intensity of cells at 20 uM pre-treated for 1 hr at 37 degC followed by incubation with Rh123 for 1 hr by flow cytometry (reference value: 108.1 +/- 43.9 No unit). The format is cell-based. Conditions: nci/adr-res.
Series [15] shares this target. As to the kind of experiment: Inhibition of P-gp in human MCF7/ADR cells assessed as mean fluorescence intensity of cells pre-treated for 1 hr at 37 degC followed by incubation with Rh123 for 1 hr by flow cytometry. The format is cell-based. The conditions noted are these: nci/adr-res.
The nature of series [16]: Lipophilicity, log P of the compound. The conditions noted are these: octanol/water. Type of series: physicochemical.
Series [17] can be described thus: Inhibition of P-gp in human MCF7/ADR cells assessed as reversal of multidrug resistance at 10 uM by measuring EC50 for adriamycin-induced cytotoxicity after 48 hrs by SRB colorimetric assay. Conditions: nci/adr-res.

For orientation: IC50 means the concentration at which inhibition is half-maximal. In the case of `C=C1CC[C@H]2[C@@H](/C=C(\C)C(=O)[C@@]3(O)C[C@H](C)[C@H](OC(=O)c4ccccc4)[C@@H]3[C@H]1OC(=O)c1ccccc1)C2(C)C`, the figures for the IC50 (in the series on MCF7; in series [10]) were 13.2 µM and 63.8 µM, respectively. Further, the Activity worked out at 104.4 in series [1]; 144.5 in [2]; 215.4 in [4]; 148.1 in [5]; 102 in series [6]; 102.7 in [8]. Besides, the Activity in series [9] was found to be 23.9%; in series [11] it was 215.4; in series [12] it was 196.8; in [13] it was 146.8. Moreover, the Flu intensity in series [3] amounted to 197.5; in series [7], 204.8; in series [14] it was 204.8. Besides, the Ratio EC50 in the series on NCI/ADR-RES worked out at 34.4.
Take `C=C1CC[C@H]2[C@@H](/C=C(\C)C(=O)[C@@]3(O)C[C@H](C)[C@H](O)[C@@H]3[C@H]1OC(=O)Cc1cccc3ccccc13)C2(C)C`: the IC50 worked out at 10.5 µM in the series with MCF7 and 33.7 µM in [10]. For the same compound, the Activity in series [1] stood at 102.2; in [2] it was 148.5; in [4], 131.1; in series [5], 138.7; in series [6], 94.2; in series [8] it was 96.3. The Activity is recorded as 15.5% in [9], 196.8 in series [11], 205.9 in [12] and 134.9 in series [13]. The results for the Flu intensity in series [3], in [7] and in [14] were 141.1, 168.1 and 182.1, respectively. Also, in the series on NCI/ADR-RES, the Ratio EC50 is 16.
For the compound `C=C1CC[C@H]2[C@@H](/C=C(\C)C(=O)[C@@]3(O)C[C@H](C)[C@H](OC(=O)CC)[C@@H]3[C@H]1OC(=O)Cc1cccc3ccccc13)C2(C)C`, the IC50 came out at 9.73 µM in the series with MCF7 and 75.7 µM in series [10]. For the same compound, the “inhibition (INH)” value in [15] was “Dose-dependent effect”. The Activity is 101.2 in series [1]; 137.9 in series [2]; 143.5 in series [4]; 131.4 in series [5]; 100.9 in series [6]; 94.8 in series [8]. The Activity in [9] turned out to be 14.4%; in series [11], 188.2; in series [12], 235.8; in series [13] it was 138.5. Further, the Flu intensity in [3] is 149.4; in series [7], 167.8; in [14], 204.6. Also, the Ratio EC50 in the series on NCI/ADR-RES was 28.6.
The logP is a log measure of how a compound divides between an organic and an aqueous phase. As usually defined, the EC50 is the concentration at which the effect is half-maximal. In the case of `C=C1CC[C@H]2[C@@H]([C@@H]3O[C@]4(C[C@H](C)[C@H](OC(C)=O)[C@@H]4[C@H]1OC(C)=O)C(=O)[C@H]3C)C2(C)C`, the IC50 in the series with MCF7 was 12.7 µM; in [10], above 100 µM. In addition, the Ratio EC50 in the series with NCI/ADR-RES is 10.7. In [16], the log partition coefficient (logP) turned out to be 3.4. Also, the EC50 in series [17] came to 3.23 µM. Besides, the Activity in series [9] turned out to be 13%.

(Values after ChEMBL document CHEMBL3425486, “Lathyrol diterpenes as modulators of P-glycoprotein dependent multidrug resistance: structure-activity relationship studies on Euphorbia factor L3 derivatives” (J Med Chem, 2015).)
